How the values were obtained:
Type in all cases: functional
H4 [1] = experiment: Increase in light chain 3-GFP+ autophagosome vesicle number per cell in human H4 cells at 6.8 uM after 24 hrs by high throughput fluorescence microscopy relative to control
Method in brief: (§1)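 H4 cells stably expressing LC3-GFP were grown in DMEM with 10% FBS and 2 mM L-glutamine at 37°C, 5% CO2. They were exposed to each compound for 24 h, with DMSO as negative and rapamycin as positive control. Cells were then fixed in 4% paraformaldehyde and stained with 3 μg/ml DAPI. High-throughput fluorescence imaging scored LC3-GFP spot number, size and intensity, expressed relative to DMSO. Mean ± SD of triplicates; experiments repeated three times.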

H4 [2] = experiment: Increase in light chain 3-GFP+ autophagosome vesicle area per cell in human H4 cells at 6.8 uM after 24 hrs by high throughput fluorescence microscopy relative to control
Method in brief: (§2)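 H4 cells stably expressing LC3-GFP, seeded in 96-well plates and exposed to compound for 24 h; screening concentrations were 3–12 μM, with rapamycin 0.22 μM and bafilomycin A1 0.40 μM. Cells fixed in 4% paraformaldehyde and stained with 3 μg/ml DAPI. Number, size and intensity of LC3-GFP spots measured by high-throughput fluorescence microscopy and expressed as percent of DMSO-treated wells. Rapamycin was the positive control. Triplicate wells, mean ± SD; experiments repeated three times.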

H4 [3] = experiment: Induction of light chain 3-GFP level in human H4 cells at 6.8 uM after 24 hrs by high throughput fluorescence microscopy relative to control
Method in brief: (§3)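 H4 cells stably expressing LC3-GFP, grown in DMEM with 10% FBS, penicillin/streptomycin and 2 mM L-glutamine at 37°C, 5% CO2. Cells were seeded in 96-well plates and exposed to library compounds at 3–12 μM for 24 h, then fixed in 4% paraformaldehyde and stained with 3 μg/ml DAPI. LC3-GFP spot number, size and intensity were measured by high-throughput fluorescence microscopy and expressed relative to DMSO. Triplicates, mean ± SD.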

H4 [4] = experiment: Increase in light chain 3-GFP+ autophagosome vesicle intensity per cell in human H4 cells at 6.8 uM after 24 hrs by high throughput fluorescence microscopy relative to control; method in brief: as §1
H4 [5] = experiment: Effect on FYVE-RFP+ vesicle intensity per cell in human H4 cells after 8 hrs relative to control; parameters: concentration or dose not given beside the values
Method in brief: (§4)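 H4 cells stably expressing FYVE-RFP (H4-FYVE), grown in DMEM with 10% FBS, penicillin/streptomycin and 2 mM L-glutamine at 37°C, 5% CO2, seeded in 96-well plates and exposed to compound. Fixed in 4% paraformaldehyde, nuclei stained with 3 μg/ml DAPI, FYVE-RFP+ vesicles quantified by high-throughput fluorescence microscopy against DMSO control. Triplicate wells, mean ± SD.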

H4 [6] = experiment: Increase in long-lived protein degradation in human H4 cells after 1 hr relative to control; parameters: concentration or dose not given beside the values
H4 [7] = experiment: Increase in light chain 3-GFP+ autophagosome vesicle intensity per cell in human H4 cells at 4.8 uM after 24 hrs by high throughput fluorescence microscopy relative to control
Method in brief: (§5)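 H4 cells stably expressing LC3-GFP, seeded in 96-well plates and exposed to compound for 24 h; fixed in 4% paraformaldehyde, nuclei stained with 3 μg/ml DAPI. Automated fluorescence microscopy scored number, size and intensity of LC3-GFP spots; values expressed relative to DMSO-treated wells, rapamycin positive control. Triplicate wells, mean ± SD; experiments repeated three times.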

H4 [8] = experiment: Induction of light chain 3-GFP level in human H4 cells at 4.8 uM after 24 hrs by high throughput fluorescence microscopy relative to control
Method in brief: (§6)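 H4 cells stably expressing LC3-GFP, kept in DMEM/10% FBS at 37°C, 5% CO2, were seeded in 96-well plates and exposed to compound for 24 h. Cells were then fixed in 4% paraformaldehyde and stained with 3 μg/ml DAPI. Automated fluorescence microscopy scored the number, size and intensity of LC3-GFP spots. Values are percent of DMSO wells, in triplicate, mean ± SD. Rapamycin served as positive control.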

H4 [9] = experiment: Increase in long-lived protein degradation in human H4 cells after 24 hrs relative to control; parameters: concentration or dose not given beside the values
H4 [10] = experiment: Increase in light chain 3-GFP+ autophagosome vesicle area per cell in human H4 cells at 4.8 uM after 24 hrs by high throughput fluorescence microscopy relative to control; method in brief: as §5
H4 [11] = experiment: Induction of light chain 3-GFP level in human H4 cells at 7.71 uM after 24 hrs by high throughput fluorescence microscopy relative to control; method in brief: as §3
H4 [12] = experiment: Increase in light chain 3-GFP+ autophagosome vesicle intensity per cell in human H4 cells at 7.71 uM after 24 hrs by high throughput fluorescence microscopy relative to control; method in brief: as §1
H4 [13] = experiment: Increase in long-lived protein degradation in human H4 cells after 4 hrs relative to control; parameters: concentration or dose not given beside the values
H4 [14] = experiment: Increase in light chain 3-GFP+ autophagosome vesicle number per cell in human H4 cells at 4.8 uM after 24 hrs by high throughput fluorescence microscopy relative to control; method in brief: as §6
H4 [15] = experiment: Increase in light chain 3-GFP+ autophagosome vesicle area per cell in human H4 cells at 7.71 uM after 24 hrs by high throughput fluorescence microscopy relative to control; method in brief: as §2
H4 [16] = experiment: Increase in light chain 3-GFP+ autophagosome vesicle number per cell in human H4 cells at 7.71 uM after 24 hrs by high throughput fluorescence microscopy relative to control; method in brief: as §1
H4 [17] = experiment: Effect on FYVE-RFP+ vesicle intensity per cell in human H4 cells after 4 hrs relative to control; parameters: concentration or dose not given beside the values; method in brief: as §4
H4 [18] = experiment: Increase in long-lived protein degradation in human H4 cells after 2 hrs relative to control; parameters: concentration or dose not given beside the values
H4 [19] = experiment: Effect on FYVE-RFP+ vesicle intensity per cell in human H4 cells after 2 hrs relative to control; parameters: concentration or dose not given beside the values; method in brief: as §4

Compound	Activity (H4 [1])	Activity (H4 [2])	Activity (H4 [3])	Activity (H4 [4])	Activity (H4 [5])	Activity (H4 [6])	Activity (H4 [7])	Activity (H4 [8])	Activity (H4 [9])	Activity (H4 [10])	Activity (H4 [11])	Activity (H4 [12])	Activity (H4 [13])	Activity (H4 [14])	Activity (H4 [15])	Activity (H4 [16])	Activity (H4 [17])	Activity (H4 [18])	Activity (H4 [19])
COc1cc(/C=C/C(=O)CC(=O)/C=C/c2ccc(O)c(OC)c2)ccc1O [CURCUMIN]	59.32%	228.38%	59.32%	249.22%															
NCCNS(=O)(=O)c1cccc2cnccc12					83.01%	100.94%	15083%	49.3%	96.19%	172.66%	96.7%	156.16%	96.55%	181.04%	139.79%	130.98%	79.63%	91.55%	102.35%

From ChEMBL document CHEMBL1145471, “Small molecule regulators of autophagy identified by an image-based high-throughput screen” (Proc Natl Acad Sci U S A, 2007)
